Data: article PMC9091711 (RSC Advances, 2018)

Columns and labels:
Jurkat cells = assay: Annexin V-FITC/PI apoptosis assay by flow cytometry; type: cell-based, human; settings: 24 h, 4a at IC50 concentration
caspase-3 = assay: Active caspase-3 expression by flow cytometry; type: cell-based, human; settings: Jurkat cells, 24 h, 4a at IC50 concentration
Method in brief: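 Jurkat cells were seeded at 1 × 10^6 cells per well and left 12 h, then exposed to the test compound for 24 h. Cells were harvested, fixed in 70% ice-cold ethanol at −20 °C for 30 min, and washed twice with PBS. They were stained with FITC anti-active caspase-3 antibody for 60 min at room temperature in the dark, washed, resuspended in PBS and analysed by flow cytometry.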

[1] = cited from earlier work

| SMILES | Apoptotic dying cells (M2, Annexin-V-FITC fluorescence intensity) (Jurkat cells) [%] | Cells in late stage apoptosis (Jurkat cells; Annexin V-FITC/PI) [%] | Active caspase-3 expression (M2, apoptotic cells) (caspase-3) [%] | Stability in solution [1] |
| --- | --- | --- | --- | --- |
| CC[C@@]1(O)C(=O)OCc2c1cc1n(c2=O)Cc2cc3ccccc3nc2-1 [CPT, camptothecin] | 68 | 14 | > 54 | – |
| CC(C)(C)C[C@@H]1N[C@@H](C(=O)N[C@H]2CC[C@H](O)CC2)[C@H](c2cccc(Cl)c2F)[C@]12C(=O)Nc1cc(Cl)ccc12 [MI-773] | – | – | – | low stability in solution |
